RBBP9 inh: inhibitors of human serine hydrolase RBBP9; actives 0.2% (n = 220,000); AID 1515; inhibition, % at 7.94 µM; recombinant RBBP9, FP-Rh probe fluorescence polarization;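 active = inhibition above the campaign mean of all tested compounds plus 3 SD, cut at about 14% in these data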
Target sequence (O75884 whole entry, looked up): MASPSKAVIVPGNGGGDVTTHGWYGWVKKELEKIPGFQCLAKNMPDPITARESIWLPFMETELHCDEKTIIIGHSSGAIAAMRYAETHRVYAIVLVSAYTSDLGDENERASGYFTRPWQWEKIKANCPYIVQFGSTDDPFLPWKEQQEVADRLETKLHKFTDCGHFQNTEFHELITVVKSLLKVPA
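Measured by – fluorescence polarization · Test system – RBBP9 protein · Input – 2.5 µM RBBP9 dispensing solution, before mixing · Measure – percent inhibition from mP, scaled between DMSO and no-protein wells · Benchmarks – DMSO-treated enzyme wells and wells lacking RBBP9 · Times – preincubation 30 min plus labeling 45 min at 25 °C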
PREPL inhibitor: inhibits the human prolyl oligopeptidase-like enzyme; inhibition, % at 5.96 µM; actives 0.68% (n = 320,000); recombinant PREPL, fluorescence polarization activity-based probe; in the data active = inhibition above about 43%
UBC9 SUMO inh: blocks human SUMOylation mediated by UBC9; P63279; HTRF SUMOylation assay, SAE1/SAE2 + UBC9, in vitro; actives 0.36% (n = 290,000); inhibition, % at 35 µM; AID 2006; in the data active = inhibition above about 50%, passing the limit was not always enough; inconclusive = no clear call, values can overlap the other calls
Target sequence (P63279 whole entry, looked up): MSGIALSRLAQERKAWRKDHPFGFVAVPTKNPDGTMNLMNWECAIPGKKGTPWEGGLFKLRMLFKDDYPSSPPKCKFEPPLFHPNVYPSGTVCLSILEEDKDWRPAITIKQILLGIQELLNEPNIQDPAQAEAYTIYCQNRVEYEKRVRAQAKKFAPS
ALR inh: blocks human ALR sulfhydryl oxidase activity; inhibition, % (test concentration not listed); purified ALR, DTT oxidation, H2O2 HRP-luminol luminescence; actives 3.8% (n = 290,000); AID 485317; P55789;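 active = mean replicate inhibition above about 79%, with every replicate also reaching it, limit read from the data; inconclusive = only one of the two criteria met; inactive = mean below limit and not every replicate reaching it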
Target sequence (P55789 whole entry, looked up): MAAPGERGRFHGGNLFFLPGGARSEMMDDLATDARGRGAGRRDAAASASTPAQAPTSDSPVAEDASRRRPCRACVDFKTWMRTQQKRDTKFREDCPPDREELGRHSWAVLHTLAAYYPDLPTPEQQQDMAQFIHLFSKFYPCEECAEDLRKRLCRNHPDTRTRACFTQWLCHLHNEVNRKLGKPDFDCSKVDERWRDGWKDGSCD
Rin1 Abl inh: inhibitors of human Rin1-Abl protein interaction. P00519+Q13671. TR-FRET Rin1/Abl binding, biochemical. actives 0.4% (n = 360,000). inhibition, % at 7.35 µM; in the data active = inhibition above about 5%, passing the limit was not always enough
UBC13 inh: inhibitors of human UBC13 polyubiquitin chain formation. actives 0.47% (n = 330,000). TR-FRET. inhibition, % at 20 µM. P61088; in the data active = inhibition above about 45%, passing the limit was not always enough; inconclusive = no clear call, values can overlap the other calls
Numbers stand for hits; - = inactive; ? = inconclusive; . = no result given. Only some compounds are listed: those with a hit (about 4.3% of all), similar ones and a draw of the others.

SMILES | RBBP9 inh | PREPL inhibitor | UBC9 SUMO inh | ALR inh | Rin1 Abl inh | UBC13 inh
Cc1ccc(S(=O)(=O)N/N=C2/CC(c3ccccc3)Oc3ccccc32)cc1 (centres undefined) | - | - | - | - | - | -
COc1ccc(Cl)cc1Cn1c(C)c(C(=O)NCc2cccc(Cl)c2)sc1=O | . | . | . | . | - | .
COC(=O)c1ccc(NC(=O)c2cccnc2)cc1 | . | - | - | - | - | -
CS(=O)(=O)c1ccc(C(=O)N(Cc2ccccc2)c2ccccc2)cc1 | . | - | - | - | - | -
CC(=N\Nc1ccccc1)/C(=N/O)C(=O)Nc1ccccc1 | - | - | - | 97 | - | -
CCOc1ccccc1NC(C)C(=O)NC(=O)NC1CCCCC1 (centres undefined) | . | - | . | 88 | - | -
S=c1[nH]c2ccc(Cl)cc2s1 | - | - | - | 98.5 | - | .
Oc1ccc(/C=N/NC(=S)Nc2cccnc2)cc1 | - | - | - | 99 | - | -
COc1cc(/C=N/NC(=O)c2ccccc2O)ccc1OC(=O)CC1SC(=O)NC1=O (centres undefined) | - | - | - | 88 | - | -
COc1ccc(-c2csc(NC(=O)c3ccccc3NS(=O)(=O)c3ccc(F)c(F)c3)n2)cc1 | - | - | 67 | - | - | -
O=S(=O)(N/N=C1\CC(c2ccccc2)Oc2ccccc21)c1ccccc1 (centres undefined) | - | - | - | 96 | - | -
O=C(CN1CCCC1)N/N=C/c1c(O)ccc2ccccc12 | . | - | - | - | - | -
Cc1ccc(S(=O)(=O)Nc2ccc(N=Nc3ccc(O)cc3)cc2)cc1 | - | - | - | 90 | - | -
NC(=O)c1c(NC(=O)c2ccc(N3C(=O)CCC3=O)cc2)sc2c1CCCC2 | . | - | . | 93 | - | -
CCN(C(=O)CCN1C(=O)/C(=C/c2ccccc2)SC1=S)C1CCS(=O)(=O)C1 (centres undefined) | . | - | - | - | - | -
CC(=O)N1CCN=C1SCc1ccc(Br)cc1 | - | - | - | 96.5 | - | -
COc1cc(/C=C2\CCc3c2nc2ccccc2c3C(=O)O)cc(OC)c1OC | - | - | 54 | - | - | -
CC(C)CNC(=O)COC(=O)c1ccccc1SCC(=O)NCC(C)C | - | - | - | - | - | -
CC1CCN(C(=O)c2ncn(Cc3ccccc3)c2C(=O)N2CCC(C)CC2)CC1 | . | - | . | - | - | -
CN(CC(=O)Nc1ccc(Cl)c(C(F)(F)F)c1)C(=O)c1cccc2cccnc12 | . | - | . | . | - | -
Cc1n[nH]c(=S)n1Cc1ccccc1 | - | - | - | - | - | -
Cc1c(C(=O)N2CCC2(C)C(=O)O)oc2ccccc12 (centres undefined) | . | . | . | . | - | .
COc1ccc(-c2nc3n(c2C)Cc2ccccc2-3)cc1 | - | - | - | 99 | - | -
NC(=O)Nc1ccc(Nc2ccccc2)cc1 | - | - | - | 99 | - | -
Cc1ccc2[nH]c3c(N4CCc5ccccc5C4)ncnc3c2c1 | - | 46 | - | - | - | -
SMILES | RBBP9 inh | PREPL inhibitor | UBC9 SUMO inh | ALR inh | Rin1 Abl inh | UBC13 inh
C=CC[n+]1c(-c2ccc(C)cc2)csc1Nc1c(C)n(C)n(-c2ccccc2)c1=O | - | - | - | 99 | - | -
NS(=O)(=O)c1ccc(NC(=S)N2CCC(Cc3ccccc3)CC2)cc1 | . | - | - | - | - | -
O=S1(=O)CCOC(CO)CN1Cc1ccc(Cl)c(Cl)c1 (centres undefined) | . | . | . | . | - | .
COc1ccc(Cl)cc1C(=O)CSc1nc(N)cc(N)n1 | - | - | - | 93.9 | - | -
NC(=O)c1ccsc1NC(=O)COC(=O)COc1ccccc1[N+](=O)[O-] | . | - | . | - | - | -
O=C1COc2ccc(S(=O)(=O)CCC(=O)N3CCN(c4ccccc4)CC3)cc2N1 | . | - | - | 98 | - | -
COc1ccc(NC(=O)CS(=O)CC(=O)Nc2ccc(OC)c(OC)c2)cc1 (centres undefined) | - | - | - | 87 | - | -
Cc1c(C)c(C)c(CO/N=C/c2cccs2)c(C)c1C | - | - | - | - | - | -
Cc1cc(N2CCOCC2)nc2ccc(NC(=S)NCc3ccc4c(c3)OCO4)cc12 | - | - | - | 99 | - | -
O=C(c1cccc2nc3ccccc3nc12)N1CCOCC1 | - | - | - | - | - | -
COc1ccccc1N1CCN(C(=O)c2cc(C)oc2C)CC1 | - | - | - | . | - | -
COc1ccc(NC(=O)COC(=O)C2CCN(S(=O)(=O)c3cccs3)CC2)cc1OC | . | - | . | - | - | -
O=C(Nc1ccc(Cl)cc1)C1C2CCCCC21 (centres undefined) | . | - | - | - | - | -
CC(C)c1ccc(NC2CCCN(C(=O)CCN3CCOCC3)C2)cc1 (centres undefined) | . | - | - | - | - | -
CCN(CCCNC(=O)c1c(C)cc(=O)oc1C)c1cccc(C)c1 | - | - | - | 100 | - | -
CC(C)NC(=O)c1cc2nc(-c3ccco3)cc(C(F)(F)F)n2n1 | - | - | - | - | - | -
COc1ccc(OC)c2c(C)cc(N3CCCN(C)CC3)nc12 | - | - | - | 97.5 | - | -
CCCCS(=O)(=O)/C=C\C=C/S(=O)(=O)CCCC | - | - | - | 98 | - | -
O=C(CCC(=O)N1CCOc2ccc(Cl)cc21)NCc1ccccc1 | . | - | - | - | - | -
O=C(c1cccs1)N1CCN(c2ccc(Cl)cc2)CC1 | . | - | - | 96 | - | -
O=C(CN1CCCCC1)Nc1ccc(S(=O)(=O)c2ccc(NC(=O)CN3CCCCC3)cc2)cc1 | . | . | . | . | - | .
Cc1cc(NC(=O)CSc2nnc(-c3c[nH]c4ccccc34)n2C)no1 | - | - | - | - | - | -
CNc1ncnc2c1ncn2[C@H]1CN(CCc2ccccc2)C[C@@H](CO)O1 | . | . | . | . | - | .
CC(C)CCC(C(=O)O)C(C)CC(=O)Nc1ccn(-c2ccccc2)n1 (centres undefined) | - | - | - | - | - | -
N/C(=N\NS(=O)(=O)c1cc(C(F)(F)F)cc(C(F)(F)F)c1)c1ccccn1 | - | - | - | 85 | - | -
O=C(NNc1nc2c(F)cccc2s1)C1=COCCO1 | - | - | - | 100 | - | -
COc1ccc(C2c3[nH]c4ccccc4c3C[C@H]3C(=O)N(c4ccccc4C(=O)N4CCC[C@H]4C(=O)O)C(=O)N23)cc1 (some centres undefined) | . | - | - | 98.0 | - | -
O=C(CCC1CCCC1)c1c(O)c2ccccc2oc1=O | - | - | - | 93 | - | -
O=C(CSc1ccsc1[N+](=O)[O-])N1CCN(c2ccccc2)CC1 | - | - | - | - | - | -
CC(=O)Nc1ccc(NC2=C(Cl)C(=O)c3ccccc3C2=O)cc1 | - | . | - | . | . | -

Screens from PubChem BioAssay.
